# From ChEMBL document CHEMBL1255227, “Novel pyridylmethylamines as highly selective 5-HT(1A) superagonists” (J Med Chem, 2010)
# Key:
# [1] = Displacement of [3H]WAY-100635 from 5-HT1A receptor in pig cortex membranes; format: cell membranes, Sus scrofa
# [2] = target: T1, 5-hydroxytryptamine receptor 1A (Homo sapiens, UniProt P08908); assay: Intrinsic activity at human 5-HT1A receptor expressed in CHO cells assessed as increase of serotonin-induced [35S]GTPgammaS binding; format: functional, cell-based
# T1 sequence (P08908 whole entry): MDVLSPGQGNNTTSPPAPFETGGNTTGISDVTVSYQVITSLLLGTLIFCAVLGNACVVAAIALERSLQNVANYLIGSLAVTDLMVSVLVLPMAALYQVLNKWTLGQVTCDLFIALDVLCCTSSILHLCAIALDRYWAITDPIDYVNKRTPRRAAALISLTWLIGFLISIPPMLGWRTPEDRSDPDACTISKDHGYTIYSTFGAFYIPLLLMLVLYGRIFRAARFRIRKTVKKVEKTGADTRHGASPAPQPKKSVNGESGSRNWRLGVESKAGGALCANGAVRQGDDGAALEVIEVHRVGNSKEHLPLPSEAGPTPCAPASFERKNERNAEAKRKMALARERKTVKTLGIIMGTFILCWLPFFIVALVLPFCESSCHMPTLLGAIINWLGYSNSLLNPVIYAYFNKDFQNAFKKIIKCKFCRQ
# In short: (§1)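 Membranes from CHO cells stably expressing human 5-HT1A were incubated with 0.1 nM [35S]GTPγS and test compound at eight concentrations (0.01-10000 nM), in hexaduplicate. Values come from a mean curve of four experiments. Emax is expressed relative to the maximal serotonin effect.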
# [3] = target: T2, 5-hydroxytryptamine receptor 1A (Homo sapiens) (UniProt P08908); assay: Intrinsic activity at human 5-HT1A receptor expressed in CHO cells assessed as increase of serotonin-induced [35S]GTPgammaS binding relative to serotonin; format: functional, cell-based; in short: as §1
# T2 sequence (whole entry): T1 sequence (P08908 whole entry)
smiles,measurement,setting,value
Cc1ccc(CNCC2(F)CCN(C(=O)c3sc4sccc4c3Cl)CC2)nc1,Ki,[1],25 nM
same,EC50,[2],59 nM
same,Emax,[3],97%
Cc1ccc(CNCC2(F)CCN(C(=O)c3ccccc3-c3ccccc3)CC2)nc1,Ki,[1],330 nM
Cc1ccc(CNCC2(F)CCN(C(=O)c3ccc4[nH]ccc4c3)CC2)nc1,Ki,[1],380 nM
same,EC50,[2],100 nM
same,Emax,[3],94%
Cc1ccc(CNCC2(F)CCN(C(=O)c3cccc(-c4ccccc4)c3)CC2)nc1,Ki,[1],69 nM
Cc1ccc(CNCC2(F)CC3CCC(C2)N3C(=O)c2ccccc2)nc1 (stereo not drawn),Ki,[1],340 nM
Cc1ccc(CNCC2(F)CCN(C(=O)c3cc4ccccc4s3)CC2)nc1,Ki,[1],190 nM
same,EC50,[2],240 nM
same,Emax,[3],116%
Cc1ccc(CNCC2(F)CCN(C(=O)C34CC5CC(C3)CC(C(F)(F)C(F)C(F)(F)F)(C5)C4)CC2)nc1 (stereo not drawn),Ki,[1],1300 nM
Cc1ccc(CNCC2(F)CCN(C(=O)c3ccc(-c4csc(C)n4)s3)CC2)nc1,Ki,[1],450 nM
Cc1ccc(CNCC2(F)CCN(C(=O)C34CC5CC(C)(CC(C)(C5)C3)C4)CC2)nc1,Ki,[1],470 nM
Cc1ccc(CNCC2(F)CCN(C(=O)c3ccsc3)CC2)nc1,Ki,[1],27 nM
same,EC50,[2],12 nM
same,Emax,[3],95%
Cc1ccc(CNCC2(F)CCN(C(=O)C34CC5CC(CC(O)(C5)C3)C4)CC2)nc1,Ki,[1],1300 nM
same,EC50,[2],600 nM
same,Emax,[3],90%
Cc1ccc(CNCC2(F)CCN(C(=O)c3cc4ccccc4[te]3)CC2)nc1,Ki,[1],51 nM
same,EC50,[2],36 nM
same,Emax,[3],46%
Cc1ccc(CNCC2(O)CCN(C(=O)c3ccc(F)c(Cl)c3)CC2)nc1,Ki,[1],11 nM
same,EC50,[2],6.6 nM
same,Emax,[3],109%
Cc1ccc(CNCC2(F)CC3CCC(C2)N3C(=O)c2ccc(F)c(Cl)c2)nc1 (stereo not drawn),Ki,[1],110 nM
Cc1ccc(CNCC2(F)CCN(C(=O)c3ccsc3Br)CC2)nc1,Ki,[1],16 nM
Cc1ccc(CNCC2(F)CCN(C(=O)c3cc4sccc4s3)CC2)nc1,Ki,[1],37 nM
same,EC50,[2],130 nM
same,Emax,[3],100%
Cc1ccc(CNCC2(O)CC3CCC(C2)N3C(=O)c2ccsc2)nc1 (stereo not drawn),Ki,[1],43 nM
same,EC50,[2],32 nM
same,Emax,[3],101%
Cc1ccc(CNCC2(F)CCN(C(=O)c3cc(Br)c(Br)s3)CC2)nc1,Ki,[1],4.8 nM
Cc1ccc(CNCC2(O)CCN(C(=O)c3ccsc3)CC2)nc1,Ki,[1],120 nM
Cc1ccc(CNCC2(F)CCN(C(=O)c3ccoc3)CC2)nc1,Ki,[1],182 nM
same,EC50,[2],240 nM
same,Emax,[3],99%
Cc1ccc(CNCC2(F)CCN(C(=O)c3ccc4[nH]nnc4c3)CC2)nc1,Ki,[1],910 nM
CSc1ccc(C(=O)N2CCC(F)(CNCc3ccc(C)cn3)CC2)s1,Ki,[1],18 nM
same,EC50,[2],54 nM
same,Emax,[3],91%
Cc1ccc(CNCC2(F)CCN(C(=O)c3scc4c3CCCC4)CC2)nc1,Ki,[1],20 nM
same,EC50,[2],86 nM
same,Emax,[3],104%
Cc1ccc(CNCC2(F)CCN(C(=O)c3coc(Br)c3)CC2)nc1,Ki,[1],26 nM
CCC12CC3CC(C1)CC(C(=O)N1CCC(F)(CNCc4ccc(C)cn4)CC1)(C3)C2,Ki,[1],29 nM
Cc1ccc(CNC[C@@]2(O)C[C@H]3CC[C@@H](C2)N3C(=O)c2ccccc2)nc1 (stereo in doubt; 38) [listing 1 of 2 here],Emax,[3],< 10%
Cc1ccc(CNCC2(F)CCN(C(=O)c3cc4ccsc4s3)CC2)nc1,Ki,[1],46 nM
same,EC50,[2],39 nM
same,Emax,[3],103%
Cc1ccc(CNCC2(F)CCN(C(=O)c3sccc3C)CC2)nc1,Ki,[1],26 nM
same,EC50,[2],35 nM
same,Emax,[3],96%
Cc1ccc(CNC[C@@]2(O)C[C@H]3CCC[C@@H](C2)N3C(=O)c2ccccc2)nc1 (stereo in doubt; 41),Ki,[1],150 nM
Cc1ccc(CNCC2(F)CCN(C(=O)c3ccc4ccccc4c3)CC2)nc1,Ki,[1],15 nM
same,EC50,[2],52 nM
same,Emax,[3],110%
Cc1ccc(CNCC2(F)CCN(C(=O)c3ccc(-c4ccccc4)cc3)CC2)nc1,Ki,[1],300 nM
Cc1ccc(CNCC2(F)CCN(C(=O)c3cc[nH]n3)CC2)nc1,Ki,[1],910 nM
Cc1ccc(CNCC2(F)CC3CCC(C2)N3C(=O)c2ccsc2)nc1 (stereo not drawn),Ki,[1],260 nM
Cc1ccc(CNCC2(F)CCN(C(=O)c3ccc4[nH]cnc4c3)CC2)nc1,Ki,[1],3500 nM
Cc1ccc(CNCC2(F)CCN(C(=O)c3cnn4ccccc34)CC2)nc1,Ki,[1],93 nM
same,EC50,[2],310 nM
same,Emax,[3],96%
Cc1ccc(CNCC2(F)CCN(C(=O)c3cc4ccccc4[nH]3)CC2)nc1,Ki,[1],94 nM
Cc1ccc(CNCC2(F)CCN(C(=O)c3ccc(Cl)s3)CC2)nc1,Ki,[1],21 nM
same,EC50,[2],46 nM
same,Emax,[3],101%
COc1c(C(=O)N2CCC(F)(CNCc3ccc(C)cn3)CC2)csc1Br,Ki,[1],17 nM
same,EC50,[2],62 nM
same,Emax,[3],95%
Cc1ccc(CNCC2(F)CCN(C(=O)c3ccc(-c4cccs4)s3)CC2)nc1,Ki,[1],420 nM
Cc1ccc(CNCC2(O)CCN(C(=O)c3ccccc3)CC2)nc1,Ki,[1],79 nM
Cc1ccc(CN(C)CC2(F)CCN(C(=O)c3ccc(F)c(Cl)c3)CC2)nc1,Ki,[1],74 nM
same,EC50,[2],8.6 nM
same,Emax,[3],77%
Cc1ccc(CNC[C@@]2(O)C[C@H]3CC[C@@H](C2)N3C(=O)c2ccccc2)nc1 (stereo in doubt; 34) [listing 1 of 2 here],Emax,[3],113%
Cc1ccc(CNC[C@@]2(O)C[C@H]3CCC[C@@H](C2)N3C(=O)c2ccccc2)nc1 (stereo in doubt; 43),Ki,[1],1600 nM
Cc1ccc(CNCC2(F)CCN(C(=O)c3ccc(C)s3)CC2)nc1,Ki,[1],14 nM
same,EC50,[2],42 nM
same,Emax,[3],104%
Cc1ccc(CNCC2(F)CCN(C(=O)C34CC5CC(CC(Br)(C5)C3)C4)CC2)nc1,Ki,[1],120 nM
Cc1ccc(CNCC2(F)CCN(C(=O)c3sc(Br)c4c3OCCO4)CC2)nc1,Ki,[1],32 nM
same,EC50,[2],63 nM
same,Emax,[3],102%
Cc1ccc(CNCC2(F)CCN(C(=O)C3CCc4ccccc4C3)CC2)nc1 (stereo not drawn),Ki,[1],160 nM
COc1c(C(=O)N2CCC(F)(CNCc3ccc(C)cn3)CC2)csc1Cl,Ki,[1],18 nM
same,EC50,[2],50 nM
same,Emax,[3],102%
Cc1ccc(CNCC2(F)CCN(C(=O)c3sccc3-n3cccc3)CC2)nc1,Ki,[1],360 nM
Cc1ccc(CNCC2(F)CCN(C(=O)C34CC5CC(CC3C5)C4)CC2)nc1,Ki,[1],11 nM
same,EC50,[2],47 nM
same,Emax,[3],96%
Cc1ccc(CNCC2(F)CCN(C(=O)c3cc4ccccc4o3)CC2)nc1,Ki,[1],64 nM
same,EC50,[2],34 nM
same,Emax,[3],87%
COc1cscc1C(=O)N1CCC(F)(CNCc2ccc(C)cn2)CC1,Ki,[1],56 nM
same,EC50,[2],99 nM
same,Emax,[3],93%
Cc1ccc(CNCC2(F)CCN(C(=O)c3cc(Br)c(Br)o3)CC2)nc1,Ki,[1],8.9 nM
Cc1ccc(CNCC2(F)CCN(C(=O)c3ccccc3)CC2)nc1,Ki,[1],15 nM
same,EC50,[2],13 nM
same,Emax,[3],96%
Cc1ccc(CNCC2(F)CCN(C(=O)c3ccc[nH]3)CC2)nc1,Ki,[1],660 nM
Cc1ccc(CNCC2(F)CCN(C(=O)c3ccc(Br)s3)CC2)nc1,Ki,[1],19 nM
same,EC50,[2],30 nM
same,Emax,[3],95%
Cc1ccc(CNCC2(F)CCN(C(=O)C34CC5CC(C)(CC(Br)(C5)C3)C4)CC2)nc1 (stereo not drawn),Ki,[1],460 nM
Cc1ccc(CNCC2(F)CCN(C(=O)c3ccc(F)s3)CC2)nc1,Ki,[1],35 nM
Cc1ccc(CNCC2(F)CCN(C(=O)c3sccc3Cl)CC2)nc1,Ki,[1],25 nM
same,EC50,[2],30 nM
same,Emax,[3],99%
Cc1ccc(CNCC2(F)CCN(C(=O)C34CC5CC(CC(C5)C3)C4)CC2)nc1,Ki,[1],17 nM
same,EC50,[2],11 nM
same,Emax,[3],98%
Cc1ccc(CNCC2(F)CCN(C(=O)C34CC5CC(CC(Cl)(C5)C3)C4)CC2)nc1,Ki,[1],92 nM
same,EC50,[2],48 nM
same,Emax,[3],91%
Cc1ccc(CNCC2(F)CCN(C(=O)c3ccc(-c4ccccn4)s3)CC2)nc1,Ki,[1],470 nM
Cc1ccc(CNCC2(F)CCN(C(=O)c3ccc(-c4ccccc4)s3)CC2)nc1,Ki,[1],500 nM
Cc1ccc(CNCC2(F)CCN(C(=O)c3cc4cc(Br)ccc4s3)CC2)nc1,Ki,[1],220 nM
Cc1ccc(CNC[C@@]2(O)C[C@H]3CC[C@@H](C2)N3C(=O)c2ccccc2)nc1 (stereo in doubt; 34) [listing 2 of 2 here],Ki,[1],100 nM
same,EC50,[2],270 nM
Cc1ccc(CNCC2(F)CCN(C(=O)c3sccc3Br)CC2)nc1,Ki,[1],32 nM
same,EC50,[2],20 nM
same,Emax,[3],104%
Cc1ccc(CNC[C@@]2(O)C[C@H]3CC[C@@H](C2)N3C(=O)c2ccccc2)nc1 (stereo in doubt; 38) [listing 2 of 2 here],Ki,[1],63 nM
Cc1ccc(CNCC2(F)CCN(C(=O)c3cc4ccc3CCc3ccc(cc3)CC4)CC2)nc1,Ki,[1],320 nM
Cc1ccc(CNCC2(F)CCN(C(=O)c3cc4ccccn4n3)CC2)nc1,Ki,[1],180 nM
same,EC50,[2],93 nM
same,Emax,[3],80%
Cc1ccc(CNCC2(F)CCN(C(=O)c3cc(C)cs3)CC2)nc1,Ki,[1],8.3 nM
same,EC50,[2],20 nM
same,Emax,[3],101%
Cc1ccc(CNCC2(O)CC3CCC(C2)N3C(=O)c2ccc(F)c(Cl)c2)nc1 (stereo not drawn),Ki,[1],17 nM
same,EC50,[2],18 nM
same,Emax,[3],121%
Cc1ccc(CNCC2(F)CCN(C(=O)C34CCCC(CCC3)C4)CC2)nc1,Ki,[1],19 nM
same,EC50,[2],26 nM
same,Emax,[3],96%
